Increase data for two compounds are collected here from ChEMBL document CHEMBL1126775, “A pharmacological, crystallographic, and quantum chemical study of new inotropic agents” (J Med Chem, 1993).

The species named for assay [1] is Cavia porcellus. In words: Inotropic effect in electrically driven left atrium from reserpine-treated guinea pig without 8-phenyl theophylline at the concentration of 5 x 10 e-5 M. In kind it is functional, Cardiac atrium. In a few lines: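 Paced left atrium from reserpine-pretreated, tyramine-unresponsive guinea pigs (0.5 g load, 1.5 Hz, 3-ms pulses). Cumulative additions of agent, 5 min each, with no 8-phenyltheophylline present. Developed tension as % increase over control. Mean ± SEM of six assays from six experiments; Student's t test against the 8-phenyltheophylline-treated preparations.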

Assay [2] is filed under the species Cavia porcellus. In words: Inotropic response in electrically driven left atrium from reserpine-treated guinea pig with 8-pH (10 e-5)at the concentration of 10 e-3 M. In kind it is functional, Cardiac atrium. Summed up: (§1)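 Guinea pigs pretreated with reserpine 2 mg/kg ip at 48 and 24 h before sacrifice; atria unresponsive to tyramine 2 μg/mL used. Left atrium paced at 1.5 Hz (3-ms square pulses, 10–20% above threshold, 0.5 g load). 8-Phenyltheophylline 10 μM preincubated 20 min after 90 min equilibration, then agents added cumulatively, 5 min each. Isometric developed tension as % over control; six assays from six experiments.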

The species entered for assay [3] is Cavia porcellus. In words: Inotropic response in electrically driven left atrium from reserpine-treated guinea pig with 8-pH (10 e-5)at the concentration of 10 e-5 M. In kind it is functional, Cardiac atrium. Summed up: as §1
Assay [4] is filed under the species Cavia porcellus. In words: Inotropic response in electrically driven left atrium from reserpine-treated guinea pig with 8-pH (10 e-5)at the concentration of 2 x 10 e-3 M. In kind it is functional, Cardiac atrium. Summed up:
as §1

For assay [5], the species on record is Cavia porcellus. In words: Inotropic response in electrically driven left atrium from reserpine-treated guinea pig with 8-pH (10 e-5)at the concentration of 5 x 10 e-4 M. In kind it is functional, Cardiac atrium. Summed up:
as §1

The species entered for assay [6] is Cavia porcellus. In words: Inotropic response in electrically driven left atrium from reserpine-treated guinea pig with 8-pH (10 e-5)at the concentration of 5 x 10 e-5 M. The assay is classed as functional, Cardiac atrium. In a few lines: as §1
For assay [7], the species on record is Cavia porcellus. In words: Inotropic response in electrically driven left atrium from reserpine-treated guinea pig without VER at the concentration of 5 x 10 e-4 M. In kind it is functional, Cardiac atrium. Summed up: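 Control arm without verapamil: left atrium from reserpinized guinea pigs (2 mg/kg ip, 48 and 24 h before), tyramine-unresponsive, paced at 1.5 Hz (3-ms pulses). Agents added cumulatively after 90 min equilibration, recorded 5 min each. Isometric developed tension as % increase over control; seven assays from seven experiments.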

The species named for assay [8] is Cavia porcellus. In words: Inotropic response in electrically driven left atrium from reserpine-treated guinea pig with 8-pH (10 e-5)at the concentration of 10 e-4 M. The assay is classed as functional, Cardiac atrium. In a few lines:
as §1

For assay [9], the species on record is Cavia porcellus. In words: Inotropic response in electrically driven left atrium from reserpine-treated guinea pig with ADA (2 units/ml) at the concentration of 10 e-5 M (% inhibition of contractile response) (p<0.001). The assay is classed as functional, Cardiac atrium.
For assay [10], the species on record is Cavia porcellus. In words: Inotropic response in electrically driven left atrium from reserpine-treated guinea pig with ADA (2 units/ml) at the concentration of 5 x 10 e-5 M. The assay is classed as functional, Cardiac atrium. In a few lines: (§2)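 Reserpinized guinea pigs (2 mg/kg ip, 48 and 24 h before death), tyramine-unresponsive atria. Electrically driven left atrium (1.5 Hz, 3-ms pulses, 0.5 g load) preincubated 20 min with adenosine deaminase after 90 min equilibration. Agents added cumulatively, 5 min per concentration. Developed tension recorded isometrically, % increase over control or % inhibition; six assays from six experiments, Student's t test.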

The species entered for assay [11] is Cavia porcellus. In words: Inotropic response in electrically driven left atrium from reserpine-treated guinea pig with VER (10 e-7) at the concentration of 2 x 10 e-3 M. In kind it is functional, Cardiac atrium. In a few lines:
(§3)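 Left atrium from reserpine-treated guinea pigs (2 mg/kg ip, 48 and 24 h prior; tyramine 2 μg/mL check), paced at 1.5 Hz with 3-ms pulses. Verapamil 0.1 μM added 10 min before cumulative agent additions (5 min each), after 90 min equilibration. Isometric developed tension as % increase over control; seven assays from seven experiments.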

For assay [12], the species on record is Cavia porcellus. In words: Inotropic response in electrically driven left atrium from reserpine-treated guinea pig without ADA at the concentration of 10 e-5 M. In kind it is functional, Cardiac atrium. Summed up:
(§4)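 Control arm: electrically driven left atrium (1.5 Hz, 3-ms pulses, 0.5 g load) from guinea pigs given reserpine 2 mg/kg ip at 48 and 24 h, tyramine-unresponsive; no adenosine deaminase. Cumulative additions after 90 min equilibration, 5 min per concentration. Isometric developed tension, % over control; six assays from six experiments.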

The species named for assay [13] is Cavia porcellus. In words: Effect on contractile force of spontaneously beating atria from reserpine treated guinea pigs at the concentration of 10 e-3 M. In kind it is functional.
Assay [14] is filed under the species Cavia porcellus. In words: Effect on contractile force of spontaneously beating atria from reserpine treated guinea pigs at the concentration of 10 e-4 M. In kind it is functional.
The species named for assay [15] is Cavia porcellus. In words: Effect on contractile force of spontaneously beating atria from reserpine treated guinea pigs at the concentration of 5x 10 e-5 M. In kind it is functional.
The species named for assay [16] is Cavia porcellus. In words: Effect on frequency rate of spontaneously beating atria from reserpine treated guinea pigs at the concentration of 10 e-3 M. In kind it is functional.
For assay [17], the species on record is Cavia porcellus. In words: Inotropic response in electrically driven left atrium from reserpine-treated guinea pig with VER (10 e-7) at the concentration of 10 e-5 M. The assay is classed as functional, Cardiac atrium. In a few lines:
as §3

The species named for assay [18] is Cavia porcellus. In words: Inotropic response in electrically driven left atrium from reserpine-treated guinea pig without ADA at the concentration of 5 x 10 e-4 M. The assay is classed as functional, Cardiac atrium. In a few lines: as §4
For assay [19], the species on record is Cavia porcellus. In words: Inotropic response in electrically driven left atrium from reserpine-treated guinea pig with 8-phenyl theophylline (10 e-5) at the concentration of 10 e-5 M. In kind it is functional, Cardiac atrium. Summed up:
as §1

For assay [20], the species on record is Cavia porcellus. In words: Inotropic response in electrically driven left atrium from reserpine-treated guinea pig with 8-phenyl theophylline (10 e-5)at the concentration of 10 e-3 M. In kind it is functional, Cardiac atrium. In a few lines:
as §1

The species entered for assay [21] is Cavia porcellus. In words: Inotropic response in electrically driven left atrium from reserpine-treated guinea pig with 8-phenyl theophylline (10 e-5)at the concentration of 10 e-4 M. In kind it is functional, Cardiac atrium. Summed up:
as §1

Assay [22] is filed under the species Cavia porcellus. In words: Inotropic response in electrically driven left atrium from reserpine-treated guinea pig with 8-phenyl theophylline (10 e-5)at the concentration of 2 x 10 e-3 M. The assay is classed as functional, Cardiac atrium. Summed up:
as §1

For assay [23], the species on record is Cavia porcellus. In words: Inotropic response in electrically driven left atrium from reserpine-treated guinea pig with 8-phenyl theophylline (10 e-5)at the concentration of 5 x 10 e-4 M. The assay is classed as functional, Cardiac atrium. In a few lines: as §1
The species named for assay [24] is Cavia porcellus. In words: Inotropic response in electrically driven left atrium from reserpine-treated guinea pig with 8-phenyl theophylline (10 e-5)at the concentration of 5 x 10 e-5 M. The assay is classed as functional, Cardiac atrium. Summed up: as §1
The species entered for assay [25] is Cavia porcellus. In words: Inotropic response in electrically driven left atrium from reserpine-treated guinea pig with ADA (2 units/ml) at the concentration of 10 e-5 M. In kind it is functional, Cardiac atrium. Summed up: as §2

`CC(=O)c1cc(C#N)c(O)nc1C`: the Increase was determined as 17.81% in the assay filed under Cavia porcellus [1]; 50.44% in the assay listed under Cavia porcellus [2]; 7.75% in the assay filed under Cavia porcellus [3]; 58.97% in the assay filed under Cavia porcellus [4]; 40.37% in the assay filed under Cavia porcellus [5]; 11.59% in the assay listed under Cavia porcellus [6]. Also, the Increase stood at 62.96% in the assay filed under Cavia porcellus [7]; 23.03% in the assay listed under Cavia porcellus [8]; 3.42% in the assay listed under Cavia porcellus [9]; 8.32% in the assay filed under Cavia porcellus [10]; 88.84% in the assay filed under Cavia porcellus [11]; 5.26% in the assay filed under Cavia porcellus [12]. The Increase was 65.35% in the assay filed under Cavia porcellus [13]; 35.57% in the assay filed under Cavia porcellus [14]; 27.64% in the assay filed under Cavia porcellus [15]; 21.93% in the assay listed under Cavia porcellus [16]; 12.63% in the assay listed under Cavia porcellus [17].
In the case of `CC1CC(=O)c2ccc(O)nc2C1` (stereo not given), the Increase in the assay listed under Cavia porcellus [1] came to 18.83%; in the assay filed under Cavia porcellus [18], 36.16%; in the assay listed under Cavia porcellus [19], 0.29%; in the assay filed under Cavia porcellus [20], 25.45%; in the assay listed under Cavia porcellus [21], 8.67%; in the assay filed under Cavia porcellus [22] it was 52.56%. Also, the Increase in the assay listed under Cavia porcellus [23] was found to be 15.18%; in the assay filed under Cavia porcellus [24], 3.95%; in the assay filed under Cavia porcellus [25] it was 2.48%; in the assay filed under Cavia porcellus [7], 31.4%; in the assay listed under Cavia porcellus [10] it was 5.52%; in the assay filed under Cavia porcellus [11], 43.8%. Further, the Increase in the assay listed under Cavia porcellus [12] was 15.78%; in the assay listed under Cavia porcellus [13], 46.09%; in the assay filed under Cavia porcellus [14] it was 28.89%; in the assay filed under Cavia porcellus [15], 18.88%; in the assay listed under Cavia porcellus [16] it was 19.68%; in the assay listed under Cavia porcellus [17], -0.32%.
